Measured values published in ChEMBL document CHEMBL3352721, “Identification, optimization, and pharmacology of acylurea GHS-R1a inverse agonists” (J Med Chem, 2014).
Values after ≈ are worked out from the molar mass of the structure shown.

How the values were obtained:
[1] = biological target: Growth hormone secretagogue receptor type 1 (Homo sapiens, UniProt Q92847); assay: Displacement of [125I]human ghrelin from human GHS-R1a expressed in HEK cell membranes after 60 mins by gamma counting method; set-up: species or system HEK293
[2] = Lipophilicity, logD of the compound; assay type: physicochemical; conditions: octanol/water
MDR1 [3] = assay: Apparent permeability in MDCK cells expressing MDR1 at 10 uM assessed as apical to basolateral side transport; assay type: ADME, cell-based, Canis lupus familiaris; conditions: dog
Method in brief: (§1)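 MDCK-MDR1 monolayers incubated with compound at 10 µM; permeability measured in both A→B and B→A directions, giving Papp A-B (x10^6 cm/s) and the efflux ratio.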

MDR1 [4] = assay: Efflux ratio in MDCK cells expressing MDR1 at 10 uM; assay type: ADME, cell-based, Canis lupus familiaris; conditions: dog; method in brief: as §1
[5] = Cmax in Han-Wistar rat at 2 mg/kg, po by LC-MS/MS method; assay type: ADME, organism-based; set-up: dose 2 mg/kg, route oral; conditions: in vivo
Method in brief: (§2)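 Oral gavage in male HW rats, beagle dogs or CD-1 mice, vehicle Pluronic F127 in water. EDTA plasma was collected over 24 h and quantified by LC/MS/MS after acetonitrile precipitation. Cmax and bioavailability were obtained by non-compartmental analysis against IV data.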

[6] = Ratio of drug level in homogenized brain to plasma in Han-Wistar rat measured 1 hr after iv bolus then iv infusion by LC-MS/MS method; assay type: ADME, organism-based; conditions: read-out: BPR
Method in brief: (§3)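 Brain:plasma ratio in homogenized brain 1 h after IV bolus followed by IV infusion. The free ratio used free fractions measured in plasma and brain (brain slice method or brain homogenate).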

[7] = Ratio of free drug level in homogenized brain to plasma in Han-Wistar rat measured 1 hr after iv bolus then iv infusion by LC-MS/MS method; assay type: ADME, organism-based; conditions: read-out: BPR; method in brief: as §3
[8] = Aqueous solubility at pH 7.4 under thermodynamic conditions; assay type: physicochemical; conditions: buffer, read-out: Therm_solubility
Method in brief: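 Thermodynamic solubility measured from solid samples in aqueous medium at pH 7.4.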

[9] = Cmax in CD1 mouse at 2 mg/kg, po by LC-MS/MS method; assay type: ADME, organism-based; set-up: dose 2 mg/kg, route oral; conditions: in vivo; method in brief: as §2

Chain of Growth hormone secretagogue receptor type 1 (Q92847 whole entry): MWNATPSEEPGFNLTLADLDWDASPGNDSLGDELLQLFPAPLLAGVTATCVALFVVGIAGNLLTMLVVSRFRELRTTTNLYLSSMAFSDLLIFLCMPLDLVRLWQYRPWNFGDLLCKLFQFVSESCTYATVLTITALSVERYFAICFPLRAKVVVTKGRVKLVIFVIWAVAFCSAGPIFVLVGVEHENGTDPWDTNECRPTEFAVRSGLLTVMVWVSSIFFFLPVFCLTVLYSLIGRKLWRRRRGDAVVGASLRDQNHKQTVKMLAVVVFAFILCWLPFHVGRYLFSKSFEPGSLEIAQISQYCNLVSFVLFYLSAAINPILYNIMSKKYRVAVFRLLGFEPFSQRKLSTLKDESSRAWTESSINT

Row | SMILES | IC50 [1] [nM] | logD [2] | Papp A→B at 10 µM (MDR1 [3]) [×10⁻⁶ cm/s] | efflux ratio at 10 µM (MDR1 [4]) | Cmax [5] [nM] | Kp at 1 h [6] | Kp uu at 1 h [7] | solubility thermodynamic [8] [µM] | Cmax [9] [nM]
1 | CN(C)CCCS(=O)(=O)c1ccc2nc(NC(=O)NC(=O)c3ccccc3Cl)sc2c1 | – | 1.7 | 13 | 1.4 | – | – | – | 240 (≈ 115 µg/mL) | –
2 | CS(=O)(=O)c1ccc2nc(NC(=O)NC(=O)c3ccccc3Cl)sc2c1 | 120 | 2.5 | – | – | – | – | – | < 0.47 | –
3 | COc1cc(Cl)c(C(=O)NC(=O)Nc2nc3ccc(S(=O)(=O)CCCN4CCN(C)CC4)cc3s2)cc1-n1cccn1 | – | 2.2 | 0.86 | 46 | – | – | – | – | –
4 | Cc1ccn(-c2ccc(Cl)c(C(=O)NC(=O)Nc3nc4ccc(S(=O)(=O)CCCN5CCN(C)CC5)cc4s3)c2)n1 | 0.53 | 2.6 | 0.68 | 14 | 410 | – | – | – | –
5 | CN1CCN(CCCS(=O)(=O)c2ccc3nc(NC(=O)NC(=O)c4cc(N5CCCC5)c(C#N)cc4Cl)sc3c2)CC1 | 0.24 | 2.8 | – | – | – | – | – | – | –
6 | CCc1ccc(Cl)c(C(=O)NC(=O)Nc2nc3ccc(S(=O)(=O)CCCN4CCN(C)CC4)cc3s2)c1 | 0.078 | 2.9 | 1.7 | 13 | 1500 | 0.036 | 0.04 | – | –
7 | CN1CCN(CCCS(=O)(=O)c2ccc3nc(NC(=O)NC(=O)c4cc(-n5cccn5)c(Cl)cc4Cl)sc3c2)CC1 | – | 2.3 | 0.4 | 55 | 30 | – | – | – | –
8 | Cc1cc(C)n(-c2ccc(Cl)c(C(=O)NC(=O)Nc3nc4ccc(S(=O)(=O)CCCN5CCN(C)CC5)cc4s3)c2)n1 | 1.3 | 2.5 | 0.44 | 76 | 78 | – | – | – | –
9 | O=C(NC(=O)c1ccccc1Cl)Nc1nc2ccc(S(=O)(=O)CCN3CCCC3)cc2s1 | – | 2.7 | – | – | – | – | – | 64 (≈ 31.6 µg/mL) | –
10 | CN1CCC(S(=O)(=O)c2ccc3nc(NC(=O)NC(=O)c4ccccc4Cl)sc3c2)CC1 | 65 | 2.2 | 17 | 0.9 | – | – | – | 69 (≈ 34 µg/mL) | –
11 | CN1CCC(S(=O)(=O)c2ccc3nc(NC(=O)NC(=O)c4cc(N5CCCC5)ccc4Cl)sc3c2)CC1 | 0.92 | 3.1 | 11 | 0.05 | – | – | – | – | 5800
12 | COc1ccc2nc(NC(=O)NC(=O)c3c(Cl)cccc3Cl)sc2c1 | 210 | > 3.9 | – | – | – | – | – | < 0.71 | –
13 | CS(=O)(=O)c1ccc2nc(NC(=O)NC(=O)c3ccccc3Cl)oc2c1 | > 10000 | 1.1 | – | – | – | – | – | 72 (≈ 28.4 µg/mL) | –
14 | CN1CCN(CCCS(=O)(=O)c2ccc3nc(NC(=O)NC(=O)c4cc(-n5cccc5)ccc4Cl)sc3c2)CC1 | 0.15 | 2.6 | 0.37 | 38 | 580 | – | – | – | –
15 | CCN(CC)CCCS(=O)(=O)c1ccc2nc(NC(=O)NC(=O)c3cc(N4CCOCC4)ccc3Cl)sc2c1 | 2.9 | 1.8 | 3.3 | 5.5 | 9400 | < 0.01 | – | – | –
16 | C#Cc1ccc(Cl)c(C(=O)NC(=O)Nc2nc3ccc(S(=O)(=O)CCCN4CCN(C)CC4)cc3s2)c1 | 5.1 | 2.3 | 3.3 | 3.3 | 1400 | < 0.03 | – | – | –
17 | CS(=O)(=O)c1ccc2nc(NC(=O)NC(=O)c3cc(-n4cccc4)ccc3Cl)sc2c1 | – | 2.8 | – | – | – | – | – | – | –
18 | CN1CCCN(CCCS(=O)(=O)c2ccc3nc(NC(=O)NC(=O)c4ccccc4Cl)sc3c2)CC1 | 4.2 | 1 | 0.7 | 41 | – | – | – | 340 (≈ 187 µg/mL) | –
19 | CN1CCC(S(=O)(=O)c2ccc3nc(NC(=O)NC(=O)c4cc(-n5cccn5)ccc4Cl)sc3c2)CC1 | 15 | 2.5 | 3.9 | 2.5 | – | – | – | – | 1500

The remaining lines, values ahead:

Row | IC50 [1] [nM] | logD [2] | Papp A→B at 10 µM (MDR1 [3]) [×10⁻⁶ cm/s] | efflux ratio at 10 µM (MDR1 [4]) | Cmax [5] [nM] | Kp at 1 h [6] | Kp uu at 1 h [7] | solubility thermodynamic [8] [µM] | Cmax [9] [nM] | SMILES
20 | 0.33 | 2.9 | 2 | 9.1 | 1400 | 0.18 | 1.2 | – | – | CN1CCN(CCCS(=O)(=O)c2ccc3nc(NC(=O)NC(=O)c4cc(C5CC5)ccc4Cl)sc3c2)CC1
21 | – | 1.5 | – | – | – | – | – | 240 (≈ 125 µg/mL) | – | CN1CCN(CCS(=O)(=O)c2ccc3nc(NC(=O)NC(=O)c4ccccc4Cl)sc3c2)CC1
22 | 0.67 | 2 | 2.9 | 7.6 | 1200 | < 0.03 | – | – | – | CN1CCN(CCCS(=O)(=O)c2ccc3nc(NC(=O)NC(=O)c4cc(-n5cccn5)ccc4Cl)sc3c2)CC1
23 | 0.43 | 2.9 | 0.1 | 42 | 3600 | – | – | – | – | CCN(CC)CCCS(=O)(=O)c1ccc2nc(NC(=O)NC(=O)c3cc(-n4cccc4)ccc3Cl)sc2c1
24 | 0.29 | 3.1 | 4.5 | 0.55 | 640 | < 0.03 | – | – | – | CN1CCN(CCCS(=O)(=O)c2ccc3nc(NC(=O)NC(=O)c4cc(N5CCCC5)ccc4Cl)sc3c2)CC1
25 | 4700 | 2.8 | – | – | – | – | – | 3 (≈ 1.23 µg/mL) | – | CS(=O)(=O)c1ccc2sc(NC(=O)NC(=O)c3ccccc3Cl)nc2c1
26 | 76 | > 4 | – | – | – | – | – | 0.78 (≈ 0.282 µg/mL) | – | COc1ccc2nc(NC(=O)NC(=O)c3ccccc3Cl)sc2c1
27 | 13 | 1.7 | 5.4 | 2.7 | – | – | – | 280 (≈ 143 µg/mL) | – | CCN(CC)CCCS(=O)(=O)c1ccc2nc(NC(=O)NC(=O)c3ccccc3Cl)sc2c1
28 | 8.6 | 1.3 | – | – | – | – | – | 87 (≈ 44.5 µg/mL) | – | COCCNCCCS(=O)(=O)c1ccc2nc(NC(=O)NC(=O)c3ccccc3Cl)sc2c1
29 | – | 2.3 | – | – | – | – | – | 71 (≈ 34.2 µg/mL) | – | CC(C)NCCS(=O)(=O)c1ccc2nc(NC(=O)NC(=O)c3ccccc3Cl)sc2c1
30 | 0.48 | 2.6 | 3.5 | 0.86 | 220 | – | – | – | – | Cc1ccn(-c2ccc(C(=O)NC(=O)Nc3nc4ccc(S(=O)(=O)CCCN5CCN(C)CC5)cc4s3)c(Cl)c2)n1
31 | 0.57 | 2.8 | 3.9 | 0.71 | 300 | 0.049 | 0.04 | – | – | CN1CCN(CCCS(=O)(=O)c2ccc3nc(NC(=O)NC(=O)c4cc5c(ccn5C)cc4Cl)sc3c2)CC1
32 | 3.9 | 2.1 | 0.71 | 12 | 1600 | – | – | – | – | CCN(CC)CCCS(=O)(=O)c1ccc2nc(NC(=O)NC(=O)c3cc(-n4cccn4)ccc3Cl)sc2c1
33 | – | 1.6 | 0.91 | 25 | 12 | – | – | – | – | CN1CCN(CCCS(=O)(=O)c2ccc3nc(NC(=O)NC(=O)c4cccc(-n5cccn5)c4Cl)sc3c2)CC1
34 | 0.69 | 2.5 | 0.52 | 19 | 1000 | – | – | – | – | CN1CCN(CCCS(=O)(=O)c2ccc3nc(NC(=O)NC(=O)c4cc(-c5ccccn5)ccc4Cl)sc3c2)CC1
